Experimental data as given in ChEMBL document CHEMBL4715734, “Discovery of the Potent and Selective M1 PAM-Agonist N-[(3R,4S)-3-Hydroxytetrahydro-2H-pyran-4-yl]-5-methyl-4-[4-(1,3-thiazol-4-yl)benzyl]pyridine-2-carboxamide (PF-06767832): Evaluation of Efficacy and Cholinergic Side Effects” (J Med Chem, 2016).

Experiments:
[1] = Unbound plasma concentration in scopolamine-induced Wistar rat model at 0.1 mg/kg, po measured after 1 hr; type: ADME, organism-based; conditions: in vivo
[2] = Toxicity in male Beagle dog assessed as increase in maximum systolic left ventricular pressure at 1 mg/kg, po observed upto 9 hrs post last dose by telemetry; type: organism-based, Canis lupus familiaris; conditions: in vivo
Outline: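 Crossover telemetry study in dogs at three oral doses (0.3, 1 and 3 mg/kg), N=4. Endpoints were blood pressure, maximum systolic left ventricular pressure, LV +dP/dt max, activity, heart rate, and RR, QT and QTc intervals, followed up to 9 h post dose.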

[3] = Half life in dog at 0.5 mg/kg, po or 0.1 mg/kg, iv; type: ADME, organism-based, Canis lupus familiaris; conditions: in vivo
[4] = Toxicity in rat at 3 mg/kg, po administered for 14 days; type: organism-based; conditions: in vivo, 336 h, time 14 day
Outline: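 Two-week repeat-dose toxicity study in rats. Oral dosing in 0.5% methylcellulose at 3, 10, 30 (males)/15 (females) mg/kg, N=4/sex/dose. Food intake, body weight gain and histopathology were assessed.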

[5] = Ratio of fAUC in brain to plasma of scopolamine-induced Wistar rat model at 0.1 mg/kg, po measured after 1 hr; type: ADME, organism-based; conditions: brain and plasma, read-out: Ratio AUC
[6] = Unbound brain concentration in scopolamine-induced Wistar rat model at 1 mg/kg, po measured after 1 hr; type: ADME, organism-based; conditions: in vivo
[7] = biological target: T1, Muscarinic acetylcholine receptor M2 (Homo sapiens, UniProt P08172); test: Positive allosteric modulation of human recombinant muscarinic M2 receptor stably expressed in HEK cells assessed as increase in ACh-induced cAMP accumulation up to 10 uM measured after 10 mins by GloSensor cAMP Assay; type: cell-based
T1 sequence (P08172 whole entry): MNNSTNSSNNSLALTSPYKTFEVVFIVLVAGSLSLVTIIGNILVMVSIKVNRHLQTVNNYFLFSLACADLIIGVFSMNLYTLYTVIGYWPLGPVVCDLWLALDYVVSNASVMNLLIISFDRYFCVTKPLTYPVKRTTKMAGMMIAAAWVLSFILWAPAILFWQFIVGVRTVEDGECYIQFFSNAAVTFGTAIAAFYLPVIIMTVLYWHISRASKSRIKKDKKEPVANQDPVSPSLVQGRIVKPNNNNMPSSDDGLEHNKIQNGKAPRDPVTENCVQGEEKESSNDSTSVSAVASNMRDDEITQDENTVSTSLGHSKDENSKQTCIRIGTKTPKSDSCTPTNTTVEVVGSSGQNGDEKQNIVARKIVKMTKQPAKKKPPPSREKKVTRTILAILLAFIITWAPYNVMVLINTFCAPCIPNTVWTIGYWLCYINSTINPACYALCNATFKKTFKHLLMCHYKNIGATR

[8] = Unbound plasma concentration in CD-1 mouse at 10 mg/kg, sc measured after 2 hrs by LC-MS/MS analysis; type: ADME, organism-based; conditions: in vivo
[9] = Unbound brain concentration in CD-1 mouse at 10 mg/kg, sc measured after 2 hrs by LC-MS/MS analysis; type: ADME, organism-based; conditions: in vivo
[10] = biological target: T1, Muscarinic acetylcholine receptor M2; test: Agonist activity at human recombinant muscarinic M2 receptor stably expressed in HEK cells assessed as increase in cAMP accumulation up to 10 uM measured after 10 mins by GloSensor cAMP Assay; type: cell-based
[11] = Unbound brain concentration in amphetamine-induced C57BL/6J mouse model of hyperlocomotion at 0.32 mg/kg, sc measured after 1 hr; type: ADME, organism-based; conditions: in vivo
Outline: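 Satellite PK animals from the mouse aLMA study, N=2/dose. Dosed subcutaneously with a solution in 5/15/80 DMSO/Solutol/water. Plasma and brain were sampled at T = 1 h.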

[12] = Toxicity in dog assessed as emesis at 15 mg/kg, po using spray-dried dispersion formulation; type: organism-based, Canis lupus familiaris; conditions: in vivo
Outline: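 Dogs received single escalating oral doses as a spray-dried dispersion (10% drug loading with HPMCAS-M). The dispersion was suspended in 0.5 wt% methylcellulose/0.5 wt% HPMCAS in 20 mM tris buffer, pH 7.4. One dog per sex per dose was used, and clinical signs were recorded.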

Question: Which “Cp(f)” value [1] does the source give for Cc1cnc(C(=O)N[C@H]2CCOC[C@@H]2O)cc1Cc1ccc(-c2cscn2)cc1 here?
Answer: 0.9 nM

Question: What about the Activity [2] of the same compound?
Answer: 8 mmHg

Question: And the half-life [3]?
Answer: 5.17 h

Question: And the Activity [4]?
Answer: Non-Toxic

Question: What about the Kp uu at 1 h [5] of the same compound?
Answer: 0.34

Question: And the “Drug uptake(free)” value [6]?
Answer: 6.7 nM

Question: What about the Activity [7] of the same compound?
Answer: Not Active

Question: What about the “Cp(f)” value [8] of the same compound?
Answer: 574 nM

Question: What about the “Drug uptake(free)” value [9] of the same compound?
Answer: 195 nM

Question: What about the Activity [10] of the same compound?
Answer: Not Active

Question: What about the “Drug uptake(free)” value [11] of the same compound?
Answer: 6.38 nM

Question: And the Activity [12]?
Answer: Toxic
